Data set [1] is described as follows: melting temperature; fluorescence melt of hairpins on a sequencing array, two-state fit, raised by 9.35 °C to match UV melts. The conditions noted are these: sodium 0.088 M. The essentials: (§1)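 On a sequenced MiSeq flow cell, library hairpins with annealed Cy3 and quencher oligos were imaged for Cy3 fluorescence in 2.5 °C steps up to 60 °C, in 50 mM Na-HEPES pH 8.0, 25 mM NaCl. Normalisation used pre-quench Cy3 and control constructs. Bootstrapped two-state fits gave melting temperature and folding enthalpy, combined by inverse variance across four replicates and with fitted temperatures raised by 9.35 °C to match UV melts.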

The nature of data set [2]: folding enthalpy; higher = less favourable; fluorescence melt of hairpins on a sequencing array, two-state fit. The settings on record: sodium 0.088 M. The essentials:
as §1

The values that follow come from the array DNA melting data of Ke et al. (doi:10.1101/2024.01.08.574731).

As for GTCAAGGCGAAAGCCGAC (((..(((....)))))), the Tm in data set [1] turned out to be 48.1 °C. In addition, the folding enthalpy in data set [2] was -10.2 kcal/mol.

For the sequence GTCAAGGGAAACCTTGAC (((((((....))))))), the Tm in data set [1] was determined as 58 °C. Further, the folding enthalpy in data set [2] was -47.2 kcal/mol.

Consider GTCAAGGGAAACCTTGGC (.(((((....))))).), for which the Tm in data set [1] was 49.4 °C. Also, the folding enthalpy in data set [2] is -33.1 kcal/mol.

Regarding GTCAATGCGAAAGCAGAC (((..(((....)))))), in data set [1], the Tm came to 39.1 °C. For the same sequence, in data set [2], the folding enthalpy is -16.3 kcal/mol.

As to GTCAATGGAAACACTGAC ((((.((....)).)))), in data set [1], the Tm turned out to be 34.5 °C. Besides, the folding enthalpy in data set [2] was -22.1 kcal/mol.

Consider GTCAATGGAAACATCGAC (((.(((....))).))), for which the Tm in data set [1] was found to be 33.3 °C. For the same sequence, in data set [2], the folding enthalpy is -33.1 kcal/mol.

For GTCACACGAAAGTGGAC (((.(((....)))))), the Tm in data set [1] is 48.6 °C. For the same sequence, the folding enthalpy in data set [2] was -18.7 kcal/mol.

In the case of GTCACAGGAAACTACGAC (((..((....))..))), the Tm in data set [1] was determined as 28.4 °C. The folding enthalpy in data set [2] was -21.8 kcal/mol.

Take GTCACCCGAAAGGGAGAC (((.(((....))).))): the Tm in data set [1] was determined as 57.2 °C. Besides, in data set [2], the folding enthalpy is -33.6 kcal/mol.

As to GTCACCGAAAGGTACGAC ((((((....)))..))), in data set [1], the Tm came to 41.2 °C. The folding enthalpy in data set [2] is -18 kcal/mol.

For the sequence GTCACCGAAAGGTATGAC ((((((....)))..))), the Tm in data set [1] amounted to 40.1 °C. The folding enthalpy in data set [2] is -20.2 kcal/mol.

For GTCACCGAAAGGTCCGAC ((((((....)))..))), the Tm in data set [1] came out at 31.1 °C. For the same sequence, the folding enthalpy in data set [2] is -11.2 kcal/mol.

With GTCACCGAAAGGTCTGAC ((((((....)))..))), the Tm in data set [1] turned out to be 33.7 °C. In data set [2], the folding enthalpy is -15.2 kcal/mol.

Take GTCACCGAAAGGTGGAC ((((((....))).))): the Tm in data set [1] is 54.2 °C. The folding enthalpy in data set [2] is -14.1 kcal/mol.

As for GTCACCGAAAGGTGGGAC ((((((....)))..))), the Tm in data set [1] came out at 39 °C. For the same sequence, the folding enthalpy in data set [2] was -9.56 kcal/mol.

For the sequence GTCACCGAAAGGTGTGAC ((((((....)))..))), the Tm in data set [1] was found to be 42.4 °C. Also, in data set [2], the folding enthalpy was -11.6 kcal/mol.

For GTCACCGAAAGGTTTGAC ((((((....)))..))), the Tm in data set [1] stood at 37.4 °C. In addition, in data set [2], the folding enthalpy was -15.6 kcal/mol.

For the sequence GTCACCGGAAACAGTGAC (((((.(....).))))), in data set [1], the Tm came out at 44.9 °C. Further, in data set [2], the folding enthalpy was -32.4 kcal/mol.

Take GTCACGCGAAAGCGAGAC (((.(((....))).))): the Tm in data set [1] was found to be 60.1 °C. Also, in data set [2], the folding enthalpy was -17.5 kcal/mol.

With GTCACGGGAAACCATGAC ((((.((....)).)))), in data set [1], the Tm came to 41.7 °C. The folding enthalpy in data set [2] was -29.9 kcal/mol.

In the case of GTCACGGGAAACCGTGAC (((((((....))))))), the Tm in data set [1] was 68.9 °C. In addition, the folding enthalpy in data set [2] was -35.5 kcal/mol.

For GTCACGGGAAACCGTGGC (.(((((....))))).), the Tm in data set [1] came to 62.7 °C. Besides, the folding enthalpy in data set [2] is -19 kcal/mol.

As to GTCACGGGAAACTGTGAC (((((.(....).))))), the Tm in data set [1] is 54.6 °C. The folding enthalpy in data set [2] is -40.1 kcal/mol.

Turning to GTCACTACGAAAGTAGAC (((..(((....)))))), the Tm in data set [1] amounted to 28.3 °C. Moreover, the folding enthalpy in data set [2] is -10.2 kcal/mol.

Regarding GTCACTGGAAACAGTGAC (((((((....))))))), the Tm in data set [1] was found to be 63 °C. For the same sequence, in data set [2], the folding enthalpy was -46.7 kcal/mol.

Take GTCAGACGAAAGTCGAC (((.(((....)))))): in data set [1], the Tm turned out to be 51.9 °C. In addition, the folding enthalpy in data set [2] was -31.5 kcal/mol.

GTCAGACGAAAGTCGGAC (((.(((....))).))): the Tm in data set [1] was 63.1 °C. The folding enthalpy in data set [2] is -35.5 kcal/mol.

For GTCAGAGGAAACTCTGGC (.(((((....))))).), the Tm in data set [1] stood at 50.3 °C. For the same sequence, the folding enthalpy in data set [2] was -30.4 kcal/mol.

Regarding GTCAGAGGAAACTTTGAC ((((.((....)).)))), the Tm in data set [1] is 37.8 °C. Moreover, the folding enthalpy in data set [2] is -32.4 kcal/mol.

For GTCAGCCGAAAGGCAGAC (((.(((....))).))), the Tm in data set [1] stood at 61.9 °C. The folding enthalpy in data set [2] was -24.4 kcal/mol.
